ChEMBL document CHEMBL1126074, “(+-)-carbocyclic 5'-nor-2'-deoxyguanosine and related purine derivatives: synthesis and antiviral properties” (1992)
≈ marks a conversion by molar mass, not a printed value.

Key:
Type in all cases: functional
HEL [1] = assay: Concentration required to reduce CMV(Davis) plaque formation by 50% at 20 plaque forming units(PFU) in human embryonic lung (HEL) cell cultures.
Outline: (§1)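 Human embryonic lung (HEL) cell cultures were infected with 20 or 100 plaque forming units of CMV, as specified per column. Endpoint: concentration reducing plaque formation by 50%.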

HEL [2] = assay: Concentration required to reduce VZV-07/1-TK- plaque formation by 50% in human embryonic lung (HEL) cell cultures.
HEL [3] = assay: Concentration required to reduce VZV-YS/R-TK- plaque formation by 50% in human embryonic lung (HEL) cell cultures.
[4] = Concentration required to reduce HSV-1 thymidine kinase deficient (TK-)(B2006) induced cytopathogenicity by 50% in ESM(embryonic skin muscle) cell cultures.; conditions: Homo sapiens
Outline: (§2)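 Embryonic skin muscle (ESM) cell cultures were infected at a virus input of 100 CCID50, where 1 CCID50 is the infective dose for 50% of cultures. Endpoint: concentration reducing virus-induced cytopathogenicity by 50%.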

[5] = Concentration required to reduce HSV-2(G) induced cytopathogenicity by 50% in ESM(embryonic skin muscle) cell cultures.; conditions: Homo sapiens; outline: as §2
[6] = Concentration required to cause a microscopically detectable alteration of normal ESM cell morphology.; conditions: Homo sapiens
HEL [7] = assay: Concentration required to reduce varicella zoster virus(VZV)OKA plaque formation by 50% at 20 plaque forming units(PFU) in human embryonic lung (HEL) cell cultures.
[8] = Concentration required to reduce vaccinia virus(VV) induced cytopathogenicity by 50% in ESM(embryonic skin muscle) cell cultures.; conditions: Homo sapiens; outline: as §2
HEL [9] = assay: Concentration required to reduce human embryonic lung (HEL) cell growth by 50%.; conditions: read-out: MCC
[10] = Concentration required to reduce vesicular stomatitis virus(VSV) induced cytopathogenicity by 50% in ESM(embryonic skin muscle) cell cultures.; conditions: Homo sapiens; outline: as §2
[11] = Concentration required to reduce HSV-1(KOS) induced cytopathogenicity by 50% in ESM(embryonic skin muscle) cell cultures.; conditions: Homo sapiens; outline: as §2
HEL [12] = assay: Concentration required to reduce varicella zoster virus (VZV)YS-TK-PFU plaque formation by 50% in human embryonic lung (HEL) cell cultures.
HEL [13] = assay: Concentration required to reduce CMV(AD-169) plaque formation by 50% in human embryonic lung (HEL) cell cultures.; outline: as §1
[14] = Concentration required to reduce HSV-1 thymidine kinase deficient (TK-)(VMW 1837) induced cytopathogenicity in by 50% ESM(embryonic skin muscle) cell cultures.; conditions: Homo sapiens; outline: as §2
HEL [15] = assay: Concentration required to reduce CMV (Davis) plaque formation by 50% at 100 plaque forming units(PFU) in human embryonic lung (HEL) cell cultures.; outline: as §1

With `Nc1ncnc2c1ncn2[C@H]1C[C@@H](O)[C@@H](O)C1` the MIC (HEL [1]) was 200 µg/mL (≈ 850 µM), the MIC (HEL [2]) was 24 µg/mL (≈ 102 µM) and the MIC (HEL [3]) was 47 µg/mL (≈ 200 µM). For the same molecule, the MIC [4] was 70 µg/mL (≈ 298 µM), the MIC [5] was over 200 µg/mL and the MCC [6] was over 400 µg/mL. It also gave an MIC (HEL [7]) of 24 µg/mL (≈ 102 µM), an MIC [8] of over 100 µg/mL and a CC50 (50% cell growth inhibitory concentration) (HEL [9]) of 110 µg/mL (≈ 468 µM). It also gave an MIC [10] of over 200 µg/mL, an MIC [11] of over 200 µg/mL and an MIC (HEL [12]) of 25 µg/mL (≈ 106 µM). The MIC (HEL [13]) was 200 µg/mL (≈ 850 µM), the MIC [14] was 100 µg/mL (≈ 425 µM) and the MIC (HEL [15]) was 200 µg/mL (≈ 850 µM).
`Nc1nc(O)c2ncn([C@H]3C[C@@H](O)[C@@H](O)C3)c2n1` showed an MIC (HEL [1]) of 270 µg/mL (≈ 1070 µM), an MIC (HEL [2]) of 164 µg/mL (≈ 653 µM) and an MIC (HEL [3]) of 192 µg/mL (≈ 764 µM). The MIC [4] was 300 µg/mL (≈ 1190 µM), the MIC [5] was 300 µg/mL (≈ 1190 µM) and the MCC [6] was over 400 µg/mL. For the same molecule, the MIC (HEL [7]) was 90 µg/mL (≈ 358 µM), the MIC [8] was 300 µg/mL (≈ 1190 µM) and the CC50 (50% cell growth inhibitory concentration) (HEL [9]) was 196 µg/mL (≈ 780 µM). The MIC [10] was over 400 µg/mL, the MIC [11] was 300 µg/mL (≈ 1190 µM) and the MIC (HEL [12]) was 91 µg/mL (≈ 362 µM). The MIC (HEL [13]) was 250 µg/mL (≈ 995 µM), the MIC [14] was 150 µg/mL (≈ 597 µM) and the MIC (HEL [15]) was 250 µg/mL (≈ 995 µM).
`Nc1nc(N)c2ncn([C@H]3C[C@@H](O)[C@@H](O)C3)c2n1` showed an MIC (HEL [1]) of 70 µg/mL (≈ 280 µM), an MIC (HEL [2]) of 70 µg/mL (≈ 280 µM) and an MIC (HEL [3]) of 89 µg/mL (≈ 356 µM). It also gave an MIC [4] of 100 µg/mL (≈ 400 µM), an MIC [5] of 200 µg/mL (≈ 799 µM) and an MCC [6] of over 400 µg/mL. The MIC (HEL [7]) was 70 µg/mL (≈ 280 µM), the MIC [8] was over 150 µg/mL and the CC50 (50% cell growth inhibitory concentration) (HEL [9]) was 139 µg/mL (≈ 555 µM). For the same molecule, the MIC [10] was over 200 µg/mL, the MIC [11] was over 200 µg/mL and the MIC (HEL [12]) was 200 µg/mL (≈ 799 µM). The MIC (HEL [13]) was 70 µg/mL (≈ 280 µM), the MIC [14] was 150 µg/mL (≈ 599 µM) and the MIC (HEL [15]) was 70 µg/mL (≈ 280 µM).
`O=c1[nH]c(=O)n([C@H]2C[C@H](O)[C@@H](CO)O2)cc1/C=C/Br` [BRIVUDINE] showed an MIC (HEL [2]) of over 10 µg/mL, an MIC (HEL [3]) of over 10 µg/mL and an MIC [4] of 100 µg/mL (≈ 300 µM). For the same molecule, the MIC [5] was 10 µg/mL (≈ 30 µM), the MCC [6] was over 400 µg/mL and the MIC (HEL [7]) was 0.001 µg/mL (≈ 0.003 µM). It also gave an MIC [8] of 1 µg/mL (≈ 3 µM), an MIC [10] of over 400 µg/mL and an MIC [11] of 0.07 µg/mL (≈ 0.21 µM). For the same molecule, the MIC (HEL [12]) was 0.0007 µg/mL (≈ 0.0021 µM) and the MIC [14] was 10 µg/mL (≈ 30 µM).
Work on `Nc1nc2c(ncn2COC(CO)CO)c(=O)[nH]1` [GANCICLOVIR] yielded an MIC (HEL [1]) of 0.8 µg/mL (≈ 3.13 µM), an MIC (HEL [7]) of 3 µg/mL (≈ 11.8 µM) and an MIC (HEL [15]) of 0.3 µg/mL (≈ 1.18 µM).
Work on `NC(=O)c1ncn([C@@H]2O[C@H](CO)[C@@H](O)[C@H]2O)n1` [RIBAVIRIN] yielded an MIC [4] of 300 µg/mL (≈ 1230 µM), an MIC [5] of over 400 µg/mL and an MCC [6] of over 400 µg/mL. It also gave an MIC [8] of 70 µg/mL (≈ 287 µM), an MIC [10] of 150 µg/mL (≈ 614 µM) and an MIC [11] of over 400 µg/mL. For the same molecule, the MIC [14] was 40 µg/mL (≈ 164 µM).
